Data on 8 compounds can be found in ChEMBL document CHEMBL1128261, “Synthesis and biological activity of thiazolylindolequinones, analogues of the natural product BE 10988” (J Med Chem, 1995).

In one experiment the test system is SK-BR-3. The experiment in a line: The IC50 value was measured on human breast cancer cell line SK-BR-3. Format: functional, cell-based. The procedure, abridged: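 SKBr3 breast cancer cells were seeded at 10^4 cells/well for exponential growth over 4 days. Graded compound concentrations were added 2 h after plating (4 wells per concentration), with continuous exposure for 4 days and MTT growth readout. Each experiment was done at least twice, and IC50 was derived from the cumulative data.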

A short description of experiment [1]: Ratio of IC50 against V79 cells in the presence of air to that of nitrogen. Type of experiment: functional.
For experiment [2], the system named is V79. The experiment in a line: The IC50 value was measured on V79 cells in the presence of nitrogen using MTT assay. Format: functional, cell-based. The note with it: Cricetulus griseus. The procedure, abridged: (§1)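 V79 Chinese hamster cells were exposed to drug under aerobic (air) or hypoxic (N2) conditions. After the drug was removed, cells proliferated for 3 days before MTT assay. IC50 is the concentration killing 50% of cells under the initial treatment condition.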

Experiment [3] concerns V79. In words: The IC50 value was measured on V79 cells in the presence of air using MTT assay. Type of experiment: functional, cell-based. The note with it: Cricetulus griseus. In short, it runs like this: as §1
A general note: Tetrazolium dyes change colour on reduction, which living cells bring about.

As for `Cc1csc(-c2cn(C)c3c2C(=O)C(=N)C=C3O)n1`, the results for the IC50 in the experiment with SK-BR-3, in the experiment on V79 [2] and in the experiment with V79 [3] were 0.73 µM, 6 µM and 10.3 µM, respectively. For the same compound, the Ratio in experiment [1] amounted to 1.7.
On the same counts, the results for `Cn1cc(-c2csc(C(N)=O)n2)c2c1C(=O)C=C(N)C2=O` are 4.1 µM, 4.1 µM, 5.5 µM and 1.3.
The like results for `COC1=CC(=O)c2c(c(-c3nc(C)cs3)cn2C)C1=O` were, in that order, 1.4 µM, 47.7 µM, 72.9 µM and 1.5.
On the same counts, the results for `Cn1cc(-c2nc(C(N)=O)cs2)c2c1C(=O)C=C(N)C2=O` are 8.7 µM, 5.1 µM, 6.2 µM and 1.2.
Take `CCOC(=O)c1csc(-c2cn(C)c3c2C(=O)C(OC)=CC3=O)n1`: the IC50 stood at 27.8 µM in the experiment with SK-BR-3, 345 µM with V79 [2] and 423 µM in the experiment on V79 [3]. Also, in experiment [1], the Ratio is listed as 1.2.
`O=C1c2c(O)ccc(O)c2C(=O)c2c(NCCNCCO)ccc(NCCNCCO)c21` [MITOXANTRONE] gave an IC50 with SK-BR-3 of 0.016 µM.
In the case of `CCOC(=O)c1coc(-c2cn(C)c3c2C(=O)C(OC)=CC3=O)n1`, the IC50 in the experiment with SK-BR-3 turned out to be 4.8 µM; in the experiment with V79 [2], 46 µM; in the experiment on V79 [3], 51.7 µM. Moreover, the Ratio in experiment [1] was found to be 1.1.
Regarding `CCOC(=O)c1nc(-c2cn(C)c3c2C(=O)C(OC)=CC3=O)cs1`, the IC50 with SK-BR-3 was 16.9 µM; with V79 [2], 60.9 µM; in the experiment with V79 [3], 38.7 µM. Further, in experiment [1], the Ratio is 0.64.

In general, IC50 refers to the midpoint of a concentration-inhibition curve.
